Measured values: PubChem BioAssay
Results filed as inconclusive are left out. Active and inactive are the calls of the source.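 Rule for the calls, unless noted: active = cell viability at or below a set limit in both duplicate runs, the limit being the all-compound median minus 4 SD (cut at about 23% in these data, passing the limit was not always enough); inconclusive = no clear call, values can overlap the other calls; inactive = the rest.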

Legend:
[1] = S. cerevisiae growth inhibition in permissive medium (OD615), pilot counter-assay for S. cerevisiae lifespan shortening project, permissive growth control (AID 705;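 active = growth inhibition above 25% in both replicates, a cutoff set 3 SD above the mean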); conditions: OD615, 24 h, at 10 µM, hits give high values
Procedure, shortened: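 System: S. cerevisiae with engineered DeaD lifespan system. Medium: SC raffinose/galactose permissive medium. Doses: single compound dose of 10 µM, 0.25% DMSO final. Schedule: 24 h exposure, 30 °C. Measured by: OD615 turbidity read. Read-out: growth inhibition.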

[2] = S. cerevisiae growth inhibition in restrictive medium, OD615, pilot screen, restrictive growth control, yeast lifespan reduction project (AID 706;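 active = growth inhibition above a set limit, 3 SD over mean compound inhibition, in both replicates, cut at about 43% in these data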;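 note: modified DeaD lifespan yeast strain shifted to restrictive glucose medium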); conditions: OD615, 48 h, at 10 µM, hits give high values
Procedure, shortened: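 Assay system – genetically modified Saccharomyces cerevisiae, DeaD replicative lifespan assay strain · Medium – CSMM-D glucose medium · Doses – 10 µM compound, 0.25% DMSO · Times – 4 h pre-incubation, 48 h exposure at 30 °C · Signal – optical density at 615 nm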

[3] = doxorubicin toxicity protection in MRP-1 cells – H69AR cells, CellTiter-Glo, duplicate, MRP-1 activator project, pilot screen (AID 807;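 active = viability increase at or above a cutoff of the median across tested compounds plus 3 SD, cut at about 8.5% in these data, passing the limit was not always enough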;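 note: compound pretreatment 18-22 h then 72 h combined with doxorubicin; 0% = doxorubicin alone and 100% = vehicle without doxorubicin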); conditions: H69AR viability with doxorubicin, CellTiter-Glo luminescence; at 10 µM; hits give high values
[4] = viability of HCT116 without oncogenic beta-catenin – human colon tumor cells, pilot screen (AID 823); conditions: HCT116 beta-catenin knockout viability, CellTiter-Glo, 60 h; at 10 µM; hits give low values;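 note: 0% = wells killed by 20 µM Hyamine and 100% = untreated DMSO cell wells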
[5] = viability of PTEN-null HCT116 cells – cell-based, HCT116 clonal line, CellTiter-Glo, pilot screen (AID 824;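 active = viability at or below 27.92% in each of two runs, the all-compound median minus 4 SD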;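 note: 0% = 20 µM Hyamine control and 100% = vehicle cell control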); conditions: HCT116 PTEN-deleted viability, 60 h, at 10 µM, hits give low values
[6] = RAM pathway blockade in budding yeast – dse1pr::URA3 reporter, 5-FOA selection, pilot screen (AID 869;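 active = inhibition over a set limit, the all-compound mean plus 3 SD, in both replicate runs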;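 note: 0% = DMSO wells with no growth and 100% = 10 µM 1-NA-PP1 with full growth; RAM network block rescues cells from 5-FOA so hits raise OD615 growth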); conditions: S. cerevisiae dse1pr::URA3 5-FOA growth, OD615, 2 d; at 10 µM; hits give high values; strain carries analog-sensitive mutant Cbk1 kinase
[7] = RAM signaling pathway blockade in yeast – S. cerevisiae, Pdr1DBD-CYC8 efflux-inhibited sensitized strain, primary screen (AID 1298;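 active = RAM network inhibition above 8.4% in each of two replicates, 3 SD over the compound average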;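 note: 0% = DMSO untreated cells without growth and 100% = 10 µM 1-NA-PP1 full growth; higher means more yeast growth rescued from 5-FOA killing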); conditions: S. cerevisiae cbk1-as DSE1-URA3 strain, 5-FOA growth OD615, 2 d; at 50 µM; hits give high values

Compound	growth inhibition [1]	growth inhibition [2]	viability increase [3]	viability [4]	viability [5]	inhibition [6]	RAM network inhibition [7]
CCCCCCNC(=O)C(C(=O)OCC)C1CCCCC1 (stereo not given)	-4.1% (inactive)	-1.5% (inactive)	-1.52% (inactive)	84% (inactive)	82.2% (inactive)	0.15% (inactive)	3.88% (inactive)
CC(=O)N(CCCc1ccc(C(C)(C)C)cc1)CCCN(C)C	-2.64% (inactive)	-12.6% (inactive)	-5.16% (inactive)	70.6% (inactive)	76.2% (inactive)	0.59% (inactive)	1.48% (inactive)
C=CCSC1=N/C(=C\c2ccc3c(c2)OCO3)C(=O)S1	-6.71% (inactive)	-9.09% (inactive)	-5.28% (inactive)	103% (inactive)	96.7% (inactive)	4.59% (inactive)	7.07% (inactive)
CC(C)CC(/C(O)=C(\C#N)c1nc2ccccc2[nH]1)N1C(=O)c2ccccc2C1=O (stereo not given)	-13.3% (inactive)	-18.9% (inactive)	-2.01% (inactive)	82% (inactive)	73.3% (inactive)	3.05% (inactive)	4.23% (inactive)
CN(Cc1ccccc1)C(=O)COC(=O)c1ccc2c(c1)OCO2	-6.52% (inactive)	-18.6% (inactive)	0.42% (inactive)	101% (inactive)	104% (inactive)	0.11% (inactive)	0.88% (inactive)
Cc1nc(SCC(=O)Nc2cccc(Cl)c2)n[nH]1	-4.9% (inactive)	-4.81% (inactive)	-1.48% (inactive)	97% (inactive)	97.7% (inactive)	0.56% (inactive)	-0.63% (inactive)
COc1ccccc1OCCNC(=O)c1ccc(S(=O)(=O)N(C)C)cc1	-3.92% (inactive)	3.39% (inactive)	-1.91% (inactive)	100% (inactive)	91.9% (inactive)	-0.715% (inactive)	2.71% (inactive)
Cc1ccccc1NC(=O)c1ccc(S(=O)(=O)N(C)C)cc1	-9.3% (inactive)	-2.52% (inactive)	0.67% (inactive)	102% (inactive)	94% (inactive)	2.17% (inactive)	2.21% (inactive)
Cc1ccc(-c2nc(C3CCCN(S(=O)(=O)c4ccc(C)cc4)C3)no2)cc1 (stereo not given)	-10.8% (inactive)	9.18% (inactive)	5.21% (inactive)	85.2% (inactive)	84.3% (inactive)	1.08% (inactive)	-1.57% (inactive)
CC1=CC(C)(C)N(C(=O)CSc2nnc(-c3ccccc3)o2)c2ccc(C)cc21	-10% (inactive)	2.73% (inactive)	-5.46% (inactive)	62% (inactive)	66.2% (inactive)	0.325% (inactive)	6.03% (inactive)
CC(=O)c1sc2ccccc2c1OC(=O)c1ccco1	-9.99% (inactive)	-11.4% (inactive)	-4.46% (inactive)	83% (inactive)	85.3% (inactive)	0.39% (inactive)	1.97% (inactive)
CCOCCCNC(=O)C(NC(=O)C1CCC(=O)N1)c1ccc(C)cc1 (stereo not given)	-2.92% (inactive)	-1.24% (inactive)	-0.58% (inactive)	109% (inactive)	98.8% (inactive)	1.03% (inactive)	5.24% (inactive)
CC1CCN(c2c(NCc3ccc(C(=O)NCC4COc5ccccc5O4)cc3)c(=O)c2=O)CC1 (stereo not given)	2.94% (inactive)	14.3% (inactive)	-2.96% (inactive)	86.2% (inactive)	96.2% (inactive)	0.785% (inactive)	4.87% (inactive)
Cc1cc(Nc2ccccc2Br)n2nc(C)nc2n1	-3.05% (inactive)	-13.3% (inactive)	-2.64% (inactive)	107% (inactive)	98.2% (inactive)	1.9% (inactive)	-1.82% (inactive)
CCCSc1n[nH]c(NC(C)=O)n1	-9.97% (inactive)	7.95% (inactive)	-0.65% (inactive)	98.6% (inactive)	101% (inactive)	2.27% (inactive)	2.41% (inactive)
CC(C)Cc1cc(-c2ccco2)c(C#N)c(N)n1	-11.4% (inactive)	-17.1% (inactive)	-4.39% (inactive)	80.9% (inactive)	89.4% (inactive)	3.23% (inactive)	9.01% (inactive)
CCOCCOC(=O)C1=C(C)NC2=C(C(=O)CC(c3cccs3)C2)C1c1ccsc1 (stereo not given)	-1.18% (inactive)	2.17% (inactive)	-1.94% (inactive)	93.5% (inactive)	89.2% (inactive)	2.27% (inactive)	6.89% (inactive)
CCCCCn1c(NC2CCCCC2)nc2c1c(=O)[nH]c(=O)n2C	-15.8% (inactive)	-18.2% (inactive)	-3.48% (inactive)	83.3% (inactive)	86.1% (inactive)	1.53% (inactive)	-0.84% (inactive)

Compound	growth inhibition [1]	growth inhibition [2]	viability increase [3]	viability [4]	viability [5]	inhibition [6]	RAM network inhibition [7]
CCCCCSc1nnc2c(n1)OC(C)N(C(C)=O)c1ccccc1-2 (stereo not given)	-10.3% (inactive)	-6.29% (inactive)	-4.28% (inactive)	82.8% (inactive)	86.5% (inactive)	1.47% (inactive)	2.22% (inactive)
C=CCOC(=O)c1[nH]c2c(c1C)C(=O)CC(c1cc(OC)c(OC)c(OC)c1)C2 (stereo not given)	1.75% (inactive)	6.24% (inactive)	-0.05% (inactive)	53.4% (inactive)	66.7% (inactive)	3.67% (inactive)	5.97% (inactive)
Nc1nc2n(n1)C(c1ccc(Cl)cc1)CC(c1ccc(F)cc1)N2 (stereo not given)	-3.33% (inactive)	13% (inactive)	5.31% (inactive)	92.5% (inactive)	80.8% (inactive)	0.43% (inactive)	5.91% (inactive)
CC1=CCC2C(=O)N(c3ccc(C)c(Br)c3)C(=O)C2C1 (stereo not given)	5.96% (inactive)	-0.835% (inactive)	0.55% (inactive)	99.5% (inactive)	95.4% (inactive)	0.08% (inactive)	0% (inactive)
CCN(CC)S(=O)(=O)c1ccc2c3c(cccc13)C(=O)N2	-12.1% (inactive)	-11.4% (inactive)	-4.61% (inactive)	97.1% (inactive)	96.8% (inactive)	2.06% (inactive)	4.63% (inactive)
COc1ccc(C2=NOC(C(=O)Nc3c(C)n(C)n(-c4ccccc4)c3=O)C2)cc1OC (stereo not given)	-9.01% (inactive)	-7.64% (inactive)	1.69% (inactive)	102% (inactive)	106% (inactive)	0.4% (inactive)	4.75% (inactive)
O=C1c2ccccc2-c2nc3ncnn3c(-c3ccccc3Cl)c21	-6.53% (inactive)	-0.65% (inactive)	-3.38% (inactive)	83.3% (inactive)	76.9% (inactive)	0.39% (inactive)	0.58% (inactive)
COC(=O)NCC(c1cccnc1)N1CCN(c2ccccc2)CC1 (stereo not given)	-3.09% (inactive)	-0.34% (inactive)	0.41% (inactive)	91.3% (inactive)	96.8% (inactive)	0.355% (inactive)	-1.35% (inactive)
CCC(C)NC(=O)c1ccc(CS(=O)(=O)c2ccc(OC)cc2)o1 (stereo not given)	4.79% (inactive)	-1.07% (inactive)	-1.33% (inactive)	104% (inactive)	93.2% (inactive)	0.73% (inactive)	-2.32% (inactive)
COCCOC(=O)C1=C(C)NC(=O)NC1c1c(F)cccc1Cl (stereo not given)	-7.95% (inactive)	-2.18% (inactive)	0% (inactive)	106% (inactive)	95.8% (inactive)	0.515% (inactive)	0.88% (inactive)
O=C1c2ccccc2C(Nc2ccc3c(c2)OCCO3)N1c1ccccn1 (stereo not given)	-10.6% (inactive)	-13.5% (inactive)	-1.97% (inactive)	81.5% (inactive)	85.6% (inactive)	1.86% (inactive)	4.05% (inactive)
Cc1c(N=C2C(=O)Nc3ccccc32)c(=O)n(-c2ccccc2)n1C	-1.19% (inactive)	0.225% (inactive)	-2.29% (inactive)	108% (inactive)	90.3% (inactive)	0.61% (inactive)	1.79% (inactive)
CCOc1ccc(Cn2nnc(C(=O)NCCc3ccccc3)c2N)cc1	1.4% (inactive)	2.79% (inactive)	10.7% (active)	96.9% (inactive)	89.9% (inactive)	2.5% (inactive)	4.53% (inactive)
O=C1CC(c2nc3ccccc3[nH]2)CN1Cc1ccccc1 (stereo not given)	-0.355% (inactive)	-0.09% (inactive)	-1.02% (inactive)	101% (inactive)	95% (inactive)	1.07% (inactive)	0.96% (inactive)
CC(C)(C)NC(=O)c1ccc(NC(=O)C2COc3ccccc3O2)cc1 (stereo not given)	-6.05% (inactive)	-6.04% (inactive)	-0.73% (inactive)	99.3% (inactive)	96.4% (inactive)	1.9% (inactive)	-0.88% (inactive)
O=C(NCc1ccccn1)c1ccc2ccccc2n1	4.58% (inactive)	-7.25% (inactive)	-1.47% (inactive)	111% (inactive)	102% (inactive)	1.32% (inactive)	5.32% (inactive)
Cc1nc(N2CCCCC2)c2sc(=S)n(C)c2n1	-7.24% (inactive)	7.63% (inactive)	1.13% (inactive)	82.2% (inactive)	81.9% (inactive)	0.955% (inactive)	2.15% (inactive)
